Reference: ChEMBL document CHEMBL2157983 (Bioorg Med Chem Lett, 2011)

Key:
V79 [1] = experiment: Antiproliferative activity against Chinese hamster V79 cells transfected with Escherichia coli nitroreductase nfsB assessed as reduction in cell number after 72 hrs; assay type: functional, cell-based; conditions: Cricetulus griseus, V79, 72 h
In short: (§1)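 V79 cells carrying vector only served as the control line. The NTR+ line carried a bicistronic construct encoding E. coli nfsB with a puromycin selection marker. Cells were exposed to drug for 72 h. […] The ratio is IC50 in NTR− cells divided by IC50 in NTR+ cells.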

V79 [2] = experiment: Ratio of IC50 for Chinese hamster V79 cells to IC50 for Chinese hamster V79 cells transfected with Escherichia coli nitroreductase nfsB; design: species or system Cricetulus griseus; in short: as §1
Leishmania major = experiment: Trypanocidal activity against Leishmania major promastigote forms infected in sandfly gut assessed as inhibition of parasite growth; assay type: functional, organism-based
V79 [3] = experiment: Antiproliferative activity against Chinese hamster V79 cells assessed as reduction in cell number after 72 hrs; assay type: cell-based; conditions: Cricetulus griseus, V79, 72 h; in short: as §1
SK-OV-3 [4] = experiment: Antiproliferative activity against human SKOV3 cells after 18 hrs assessed as reduction in cell number; assay type: functional, cell-based; conditions: SK-OV-3, 18 h
In short: (§2)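 Untransfected parental SKOV3 cells were compared with SKOV3 cells expressing E. coli nfsB. Drug exposure lasted 18 h. […] The ratio is IC50 in NTR− cells divided by IC50 in NTR+ cells.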

SK-OV-3 [5] = experiment: Antiproliferative activity against human SKOV3 cells with mixed population of 25% NTR(+) cells and 75% NTR(-) cells assessed as reduction in cell number after 18 hrs; assay type: functional, cell-based; conditions: SK-OV-3, 18 h
In short: (§3)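 Drug exposure lasted 18 h. BE50 is the percentage of NTR+ cells in the mix needed to give an IC50 at the log-scale (geometric) midpoint between the IC50s of pure NTR+ and pure NTR− cultures.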

Trypanosoma brucei [6] = experiment: Trypanocidal activity against of Trypanosoma brucei bloodstream trypomastigote forms assessed as inhibition of parasite growth; assay type: functional, organism-based
Trypanosoma brucei [7] = experiment: Ratio of 4-nitrobenzyl phosphoramide mustard IC50 to compound IC50 for Trypanosoma brucei bloodstream trypomastigote forms; assay type: functional
SK-OV-3 [8] = experiment: Antiproliferative activity against human SKOV3 cells transfected with Escherichia coli nitroreductase nfsB assessed as reduction in cell number after 18 hrs; assay type: functional, cell-based; conditions: SK-OV-3, 18 h; in short: as §2
Trypanosoma brucei [9] = experiment: Activity of Trypanosoma brucei NTR assessed as NADH oxidation per mg of protein
In short: (§4)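 Substrate activity reported as the initial velocity of NADH oxidation (nmol/min/mg) with either E. coli nfsB or T. brucei nitroreductase (TbNTR). The reaction was followed by the change in absorbance at 340 nm.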

SK-OV-3 [10] = experiment: Antiproliferative activity against human SKOV3 cells with mixed population of 25% NTR(+) cells and 75% NTR(-) cells assessed as bystander effect by measuring mixed population of NTR(+) and NTR (-) cells to produce an IC50 midway on log scale between those in either NTR(+) or NTR(-) cells alone after 18 hrs; assay type: functional; in short: as §3
SK-OV-3 [11] = experiment: Ratio of IC50 for human SKOV3 cells to IC50 for human SKOV3 cells transfected with Escherichia coli nitroreductase nfsB; assay type: functional; in short: as §2
Escherichia coli = experiment: Activity of Escherichia coli nitroreductase nfsB assessed as NADH oxidation per mg of protein; in short: as §4

NP(=O)(OCc1ccc([N+](=O)[O-])cn1)N(CCCl)CCCl (centres undefined)
IC50 (V79 [1]): 0.009 µM | Ratio IC50 (V79 [2]): 8333 | IC50 (Leishmania major): 8.3 µM | IC50 (V79 [3]): 75 µM

NP(=O)(OCc1c(F)cc([N+](=O)[O-])cc1F)N(CCCl)CCCl (centres undefined)
IC50 (SK-OV-3 [4]): 257 µM | IC50 (SK-OV-3 [5]): 1.37 µM | IC50 (V79 [1]): 0.0008 µM | IC50 (Trypanosoma brucei [6]): 0.99 µM | Ratio IC50 (Trypanosoma brucei [7]): 485 | Ratio IC50 (V79 [2]): 20880 | IC50 (Leishmania major): 1.29 µM | IC50 (SK-OV-3 [8]): 0.17 µM | IC50 (V79 [3]): 17 µM | Activity (Trypanosoma brucei [9]): 1450 nmol/min | Activity (SK-OV-3 [10]): 9.2% | Ratio IC50 (SK-OV-3 [11]): 1520

COc1cc(COP(N)(=O)N(CCCl)CCCl)ccc1[N+](=O)[O-] (centres undefined)
IC50 (SK-OV-3 [4]): 641 µM | IC50 (V79 [1]): 0.003 µM | Activity (Escherichia coli): 2440 nmol/min | IC50 (Trypanosoma brucei [6]): > 10 µM | Ratio IC50 (V79 [2]): 16000 | IC50 (Leishmania major): > 30 µM | IC50 (SK-OV-3 [8]): 0.44 µM | IC50 (V79 [3]): 48 µM | Activity (Trypanosoma brucei [9]): 0 nmol/min | Ratio IC50 (SK-OV-3 [11]): 1460

NP(=O)(OCc1cccc([N+](=O)[O-])c1)N(CCCl)CCCl (centres undefined)
IC50 (SK-OV-3 [4]): 947 µM | IC50 (V79 [1]): 0.26 µM | Activity (Escherichia coli): 683 nmol/min | IC50 (Trypanosoma brucei [6]): > 10 µM | Ratio IC50 (V79 [2]): >385 | IC50 (Leishmania major): > 30 µM | IC50 (SK-OV-3 [8]): 55 µM | IC50 (V79 [3]): > 100 µM | Activity (Trypanosoma brucei [9]): 369 nmol/min | Ratio IC50 (SK-OV-3 [11]): 17

C[C@H](OP(N)(=O)N(CCCl)CCCl)c1ccc([N+](=O)[O-])cc1 (some centres undefined)
IC50 (SK-OV-3 [4]): > 1000 µM | IC50 (V79 [1]): 0.002 µM | Activity (Escherichia coli): 916 nmol/min | IC50 (Trypanosoma brucei [6]): > 10 µM | Ratio IC50 (V79 [2]): 32500 | IC50 (Leishmania major): > 30 µM | IC50 (SK-OV-3 [8]): 0.49 µM | IC50 (V79 [3]): 65 µM | Activity (Trypanosoma brucei [9]): 52 nmol/min | Ratio IC50 (SK-OV-3 [11]): >2000

NC(=O)Cc1cc([N+](=O)[O-])ccc1COP(N)(=O)N(CCCl)CCCl (centres undefined)
IC50 (SK-OV-3 [4]): > 100 µM | IC50 (V79 [1]): 0.05 µM | Ratio IC50 (V79 [2]): >2000 | IC50 (SK-OV-3 [8]): 1.1 µM | IC50 (V79 [3]): > 100 µM | Ratio IC50 (SK-OV-3 [11]): >90

COc1cc([N+](=O)[O-])ccc1COP(N)(=O)N(CCCl)CCCl (centres undefined)
IC50 (V79 [1]): 0.0005 µM | Activity (Escherichia coli): 6980 nmol/min | IC50 (Trypanosoma brucei [6]): > 10 µM | Ratio IC50 (V79 [2]): 82000 | IC50 (Leishmania major): 15.6 µM | IC50 (V79 [3]): 41 µM | Activity (Trypanosoma brucei [9]): 239 nmol/min

NP(=O)(OCc1ccc([N+](=O)[O-])c(F)c1)N(CCCl)CCCl (centres undefined)
IC50 (SK-OV-3 [4]): 246 µM | IC50 (SK-OV-3 [5]): 0.48 µM | IC50 (V79 [1]): 0.003 µM | IC50 (Trypanosoma brucei [6]): > 10 µM | Ratio IC50 (V79 [2]): 16000 | IC50 (Leishmania major): 9.05 µM | IC50 (SK-OV-3 [8]): 0.21 µM | IC50 (V79 [3]): 48 µM | Activity (Trypanosoma brucei [9]): 1120 nmol/min | Activity (SK-OV-3 [10]): 4.2% | Ratio IC50 (SK-OV-3 [11]): 1200

NP(=O)(OCc1ccc([N+](=O)[O-])cc1C(F)(F)F)N(CCCl)CCCl (centres undefined)
IC50 (SK-OV-3 [4]): 172 µM | IC50 (SK-OV-3 [5]): 1.01 µM | IC50 (V79 [1]): 0.004 µM | IC50 (Trypanosoma brucei [6]): 7.97 µM | Ratio IC50 (V79 [2]): 12500 | IC50 (Leishmania major): 5.88 µM | IC50 (SK-OV-3 [8]): 0.31 µM | IC50 (V79 [3]): 50 µM | Activity (SK-OV-3 [10]): 2.8% | Ratio IC50 (SK-OV-3 [11]): 570

COC(=O)c1cc(COP(N)(=O)N(CCCl)CCCl)ccc1[N+](=O)[O-] (centres undefined)
IC50 (SK-OV-3 [4]): 435 µM | IC50 (V79 [1]): 0.1 µM | Activity (Escherichia coli): 167 nmol/min | Ratio IC50 (V79 [2]): 690 | IC50 (SK-OV-3 [8]): 0.43 µM | IC50 (V79 [3]): 69 µM | Ratio IC50 (SK-OV-3 [11]): 1000

NC(=O)c1cc([N+](=O)[O-])ccc1COP(N)(=O)N(CCCl)CCCl (centres undefined)
IC50 (SK-OV-3 [4]): > 100 µM | IC50 (V79 [1]): 0.04 µM | Ratio IC50 (V79 [2]): >2500 | IC50 (SK-OV-3 [8]): 0.8 µM | IC50 (V79 [3]): > 100 µM | Ratio IC50 (SK-OV-3 [11]): >125

Cc1cc(COP(N)(=O)N(CCCl)CCCl)ccc1[N+](=O)[O-] (centres undefined)
IC50 (SK-OV-3 [4]): 477 µM | IC50 (V79 [1]): 0.003 µM | Activity (Escherichia coli): 894 nmol/min | IC50 (Trypanosoma brucei [6]): > 10 µM | Ratio IC50 (V79 [2]): 16000 | IC50 (Leishmania major): > 30 µM | IC50 (SK-OV-3 [8]): 0.45 µM | IC50 (V79 [3]): 48 µM | Activity (Trypanosoma brucei [9]): 158 nmol/min | Ratio IC50 (SK-OV-3 [11]): 1060

NP(=O)(OCc1ccc([N+](=O)[O-])cc1)N(CCBr)CCBr (centres undefined)
IC50 (SK-OV-3 [4]): 1100 µM | IC50 (V79 [1]): 0.0001 µM | Ratio IC50 (V79 [2]): 60000 | IC50 (SK-OV-3 [8]): 0.09 µM | IC50 (V79 [3]): 6 µM | Ratio IC50 (SK-OV-3 [11]): 12244

C[C@@H](OP(N)(=O)N(CCCl)CCCl)c1ccc([N+](=O)[O-])cc1 (some centres undefined)
IC50 (SK-OV-3 [4]): > 1000 µM | IC50 (V79 [1]): 0.002 µM | Activity (Escherichia coli): 1400 nmol/min | IC50 (Trypanosoma brucei [6]): > 10 µM | Ratio IC50 (V79 [2]): 28500 | IC50 (Leishmania major): > 30 µM | IC50 (SK-OV-3 [8]): 0.28 µM | IC50 (V79 [3]): 57 µM | Activity (Trypanosoma brucei [9]): 34 nmol/min | Ratio IC50 (SK-OV-3 [11]): >3500

NC(=O)c1cc(COP(N)(=O)N(CCCl)CCCl)ccc1[N+](=O)[O-] (centres undefined)
IC50 (SK-OV-3 [4]): > 1000 µM | IC50 (V79 [1]): 0.03 µM | Activity (Escherichia coli): 211 nmol/min | Ratio IC50 (V79 [2]): >3330 | IC50 (SK-OV-3 [8]): 6.75 µM | IC50 (V79 [3]): > 100 µM | Ratio IC50 (SK-OV-3 [11]): >150

NP(=O)(OCc1ccc([N+](=O)[O-])cc1Cl)N(CCCl)CCCl (centres undefined)
IC50 (SK-OV-3 [4]): 140 µM | IC50 (SK-OV-3 [5]): 0.54 µM | IC50 (V79 [1]): 0.002 µM | IC50 (Trypanosoma brucei [6]): 9.14 µM | Ratio IC50 (Trypanosoma brucei [7]): 425 | Ratio IC50 (V79 [2]): 13100 | IC50 (Leishmania major): 3.1 µM | IC50 (SK-OV-3 [8]): 0.12 µM | IC50 (V79 [3]): 26 µM | Activity (SK-OV-3 [10]): 3.2% | Ratio IC50 (SK-OV-3 [11]): 1120

NP(=O)(OCc1ccc([N+](=O)[O-])cc1)N(CCCl)CCCl (centres undefined)
IC50 (SK-OV-3 [4]): 943 µM | IC50 (SK-OV-3 [5]): 0.98 µM | IC50 (V79 [1]): 0.0008 µM | Activity (Escherichia coli): 1280 nmol/min | IC50 (Trypanosoma brucei [6]): > 10 µM | Ratio IC50 (V79 [2]): 73750 | IC50 (Leishmania major): > 30 µM | IC50 (SK-OV-3 [8]): 0.099 µM | IC50 (V79 [3]): 59 µM | Activity (Trypanosoma brucei [9]): 246 nmol/min | Activity (SK-OV-3 [10]): 5.6% | Ratio IC50 (SK-OV-3 [11]): 9520

NP(=O)(OCc1ccccc1[N+](=O)[O-])N(CCCl)CCCl (centres undefined)
IC50 (SK-OV-3 [4]): > 1000 µM | IC50 (V79 [1]): 0.18 µM | Activity (Escherichia coli): 256 nmol/min | IC50 (Trypanosoma brucei [6]): > 10 µM | Ratio IC50 (V79 [2]): >556 | IC50 (Leishmania major): > 30 µM | IC50 (SK-OV-3 [8]): 5.23 µM | IC50 (V79 [3]): > 100 µM | Activity (Trypanosoma brucei [9]): 19 nmol/min | Ratio IC50 (SK-OV-3 [11]): >190

NP(=O)(OCc1ccc([N+](=O)[O-])cc1F)N(CCCl)CCCl (centres undefined)
IC50 (SK-OV-3 [4]): 266 µM | IC50 (SK-OV-3 [5]): 0.37 µM | IC50 (V79 [1]): 0.0004 µM | IC50 (Trypanosoma brucei [6]): 9.54 µM | Ratio IC50 (V79 [2]): 122750 | IC50 (Leishmania major): 4.72 µM | IC50 (SK-OV-3 [8]): 0.08 µM | IC50 (V79 [3]): 49 µM | Activity (SK-OV-3 [10]): 3.9% | Ratio IC50 (SK-OV-3 [11]): 3290
